SUMO1-SIM PPI: SUMO1-SIM interaction modulation; P63165; SUMO1 binding to a labelled peptide, TR-FRET, 1 h; inhibition, % at 20 µM; 0.33% of 360,000 active; AID 602429; in the data active means inhibition above about 37%
DNMT1 inh: DNMT1 (human) enzyme inhibition; P26358; DNMT1 molecular beacon, Hinp1I cleavage, fluorescence; inhibition (reported as % activation of signal), % at 10 µM; 0.83% of 360,000 active; AID 588458; in the data active means inhibition above about 50%
Target sequence (P26358 504-1616 limits assumed): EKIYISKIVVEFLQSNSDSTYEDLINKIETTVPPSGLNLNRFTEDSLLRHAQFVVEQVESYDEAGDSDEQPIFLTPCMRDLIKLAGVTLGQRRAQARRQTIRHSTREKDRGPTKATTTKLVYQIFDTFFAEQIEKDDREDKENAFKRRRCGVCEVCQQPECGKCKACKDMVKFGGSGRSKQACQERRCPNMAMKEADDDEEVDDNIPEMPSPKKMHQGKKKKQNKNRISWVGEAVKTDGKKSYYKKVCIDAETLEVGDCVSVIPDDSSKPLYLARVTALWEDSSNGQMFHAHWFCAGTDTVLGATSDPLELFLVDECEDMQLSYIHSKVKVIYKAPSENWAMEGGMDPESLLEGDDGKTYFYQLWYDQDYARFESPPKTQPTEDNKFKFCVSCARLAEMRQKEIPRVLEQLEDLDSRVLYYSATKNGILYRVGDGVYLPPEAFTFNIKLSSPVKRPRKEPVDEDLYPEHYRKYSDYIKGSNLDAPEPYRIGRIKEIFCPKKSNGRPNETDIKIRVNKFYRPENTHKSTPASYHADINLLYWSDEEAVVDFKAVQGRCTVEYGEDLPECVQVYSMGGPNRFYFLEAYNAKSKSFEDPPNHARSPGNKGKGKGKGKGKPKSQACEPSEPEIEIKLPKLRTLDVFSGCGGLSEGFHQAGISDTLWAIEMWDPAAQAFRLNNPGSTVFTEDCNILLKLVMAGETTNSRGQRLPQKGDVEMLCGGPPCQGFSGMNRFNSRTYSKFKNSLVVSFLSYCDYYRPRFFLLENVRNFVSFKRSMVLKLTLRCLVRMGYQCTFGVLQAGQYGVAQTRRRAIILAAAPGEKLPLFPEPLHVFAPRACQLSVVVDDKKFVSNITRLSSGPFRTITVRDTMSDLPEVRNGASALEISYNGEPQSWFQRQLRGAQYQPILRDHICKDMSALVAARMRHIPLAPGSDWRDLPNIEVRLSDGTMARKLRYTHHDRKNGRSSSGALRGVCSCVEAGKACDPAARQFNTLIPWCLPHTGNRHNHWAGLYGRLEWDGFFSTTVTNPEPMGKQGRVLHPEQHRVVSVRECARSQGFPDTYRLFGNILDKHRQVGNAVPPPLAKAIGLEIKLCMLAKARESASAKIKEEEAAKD
NadD block: blocks S. aureus nicotinate mononucleotide adenylyltransferase | purified NadD enzyme, colorimetric absorbance read-out | 0.78% of 360,000 active | inhibition, % at 20 µM; in the data active means inhibition above about 26%
LMPTP block: blocks human LMPTP phosphatase. 0.22% of 360,000 active. AID 651560. recombinant LMPTP-A, OMFP fluorogenic substrate, fluorescence intensity. P24666. inhibition, % at 20 µM;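 active means compounds that cut the enzyme signal by at least half of the control window in the single-dose screen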
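Test system: LMPTP-A phosphatase enzyme. Amount: LMPTP-A at 0.625 nM final in the reaction. Reagent: OMFP substrate, 400 µM final. Times: 50 min at room temperature. Signal: endpoint fluorescence intensity from OMFP dephosphorylation. Read-out basis: % inhibition. Benchmarks: no-enzyme and uninhibited controls.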
Scp1 inh: blocks human Scp-1 phosphatase activity | Q9GZU7 | Recombinant Scp1, phosphopeptide, malachite green phosphate absorbance | inhibition, % at 20 µM | 0.88% of 340,000 active | AID 493091;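 active means inhibition above about 50% at 20 µM, limit read from the data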
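Test system: SCP-1 phosphatase catalytic domain, residues 76-261 | Compound dosing: One concentration, 20 µM, with 1.0% DMSO | Schedule: 45 min room-temperature reaction, 5 min colour, 30 min stabiliser | Detection: Absorbance at 630 nm | Read-out basis: % inhibition of SCP-1 phosphate liberation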
STEP block: STEP (human) phosphatase inhibition. recombinant STEP, OMFP fluorogenic substrate, fluorescence. 0.25% of 360,000 active. inhibition, % at 20 µM;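 active means inhibition at 20 µM, scaled per plate between control wells, above about 37%, limit read from the data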
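Material: STEP (striatal-enriched tyrosine phosphatase) enzyme, cell-free | Medium: 50 mM Bis-Tris pH 6.0 with 2.5 mM DTT and 0.005% Tween 20 | Read-out: Percent inhibition scaled to no-enzyme and uninhibited-enzyme controls, plate-pattern corrected | Signal: Fluorescence read at 480 nm ex / 540 nm em | Times: 20 min reaction, room temperature, in the dark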
Scp1 confirm: Scp-1 (human) inhibition, single-dose confirmed | shares compounds with Scp1 inh | recombinant SCP-1 catalytic domain, phosphate release, malachite green absorbance | inhibition, % at 20 µM | 61% of 2,500 active
Scp-1 MG ctr: counter-screen for Scp-1 inhibitors: colorimetric interference; Colorimetric interference counterscreen, malachite green absorbance 630 nm; shares compounds with Scp1 inh; 2,500 tested, under 10 active; apparent inhibition (interference), % at 20 µM;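 further: compounds added after enzyme reaction finished so only phosphate colour detection is probed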
Scp1 DSF: validation of human Scp-1 inhibitors by thermal shift binding; shares compounds with Scp1 inh; Recombinant SCP1, Sypro Orange thermal shift Tm; thermal shift relative to vanadate control, % at 40 µM; 25% of 1,500 active;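 active means substances whose mean melting-temperature shift, as a percentage of the reference inhibitor's shift, reaches about 5.3%, limit read from the data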
DNMT1 inh conf: DNMT1 inhibition confirmation, single concentration. 8% of 2,300 active. shares compounds with DNMT1 inh. DNMT1 molecular beacon HinP1I cleavage, fluorescence. inhibition, % at 10 µM;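 active means average inhibition of at least 30% in the single-concentration confirmation test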
Beacon interf: shows spectral interference in the DNMT1 beacon assay; shares compounds with DNMT1 inh; DNMT1 molecular beacon spectral interference counterscreen, fluorescence 485/520; activation (fluorescence interference), % at 10 µM; 1% of 2,300 active; AID 602387;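 active means activation of at least 30% at 10 µM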;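 further: DNMT1 catalytic domain with a HinP1I cleavage step and a FAM/dabcyl DNA beacon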
STEP conf: confirmation of human STEP phosphatase inhibitors | shares compounds with STEP block | AID 623866 | recombinant STEP, OMFP fluorogenic substrate, fluorescence | inhibition, % at 20 µM | 32% of 520 active; call rule not given here
Each line names hits and unclear results; the compound was inactive in the other large screens (follow-up assays come after a bar, where shown). Sampled rows, rich in hits. Any-hit rate of the full collection: about 2.4%.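 How the source made its calls, unless noted: active means inhibition of at least 30% at 20 µM; inactive means the rest.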

C[C@H]1COc2cccc(N3CCSCC3)c2S(=O)(=O)N1	none (no result: DNMT1 inh, Scp1 inh, STEP block)
Cc1ccc(CNC(=O)c2ccc(N3CCC4(CC3)CC(c3cccc(Br)c3)=NO4)c(NC(=O)c3ccc(Br)cc3)c2)cc1	none
Cc1cccc(Nc2nn3c(=O)c4ccccc4nc3s2)c1	DNMT1 inh 94, Scp1 inh 106, STEP block 96 | Scp1 confirm 69 | Scp-1 MG ctr inactive | Scp1 DSF inactive | DNMT1 inh conf inactive | Beacon interf inactive | STEP conf 29
Cc1cc(=O)oc2cc(NC(=O)c3ccc(OC(F)F)cc3)ccc12	Scp1 inh 87, STEP block 84 | Scp1 confirm 79 | Scp-1 MG ctr inactive | Scp1 DSF inactive | STEP conf inactive
CC(=O)c1ccc(S(=O)(=O)Nc2cccc(-n3cnnn3)c2)cc1	DNMT1 inh 100, Scp1 inh 77, STEP block 97 | Scp1 confirm 65 | Scp-1 MG ctr inactive | Scp1 DSF inactive | DNMT1 inh conf inactive | Beacon interf inactive | STEP conf 99
O=C(CSc1ccsc1[N+](=O)[O-])Nc1cc(F)ccc1F	DNMT1 inh 70, Scp1 inh 72 | Scp1 confirm 66 | Scp-1 MG ctr inactive | Scp1 DSF 8.1 | DNMT1 inh conf inactive | Beacon interf inactive
Cc1ccc(NC(=O)CN2C(=O)S/C(=C\c3ccc(OCC(=O)O)c(Br)c3)C2=O)cc1	Scp1 inh 72, STEP block 71 | Scp1 confirm 58 | Scp-1 MG ctr inactive | Scp1 DSF inactive | STEP conf 61
Cc1ccc2oc(-c3cc(NC(=O)c4ncn[nH]4)ccc3O)nc2c1	Scp1 inh 85, STEP block 78 | Scp1 confirm 81 | Scp-1 MG ctr inactive | Scp1 DSF inactive | STEP conf inactive
O=C(O)Cc1cccc(=O)c(O)c1C(=O)O	DNMT1 inh 86, Scp1 inh 79, STEP block 68 | Scp1 confirm 54 | Scp-1 MG ctr inactive | Scp1 DSF 6.3 | STEP conf 88
N#C/C(=C\c1ccc(N2CCOCC2)c([N+](=O)[O-])c1)c1nc2ccccc2[nH]1	none
O=C(COc1ccc(/C=N/NC(=O)c2ccccc2O)cc1)Nc1ccccc1	LMPTP block 67, Scp1 inh 65, STEP block 85 | Scp1 confirm 65 | Scp-1 MG ctr inactive | Scp1 DSF inactive | STEP conf 24
COc1ccc(OCC(=O)Nc2ccc(N3CCCCC3)cc2)cc1	none
Nc1c(Br)cc2c([nH]c(=O)c3ccccc32)c1Br	none
N=C1/C(=C\c2ccc(OC(=O)c3ccccc3)cc2)C(=O)N=C2SC(N3CCOCC3)=NN12	none
CC12CC3CC(C)(C1)CC(C(=O)Nc1nncs1)(C3)C2	none
Cc1cc(=O)oc2cc(NC(=O)c3cccc(F)c3)ccc12	DNMT1 inh 58, Scp1 inh 63, STEP block 91 | Scp1 confirm 35 | Scp-1 MG ctr inactive | Scp1 DSF inactive | DNMT1 inh conf inactive | Beacon interf inactive | STEP conf inactive
COc1ccc2cc3c(N)nn(C(=O)c4cccc(F)c4)c3nc2c1	SUMO1-SIM PPI 85, Scp1 inh 96, STEP block 96 | Scp1 confirm 60 | Scp-1 MG ctr inactive | Scp1 DSF inactive | STEP conf 21
CCC(C)(C(=O)NC1CCCC1)N(Cc1cccs1)C(C)=O (stereo unspecified)	none
CCN(c1ccccc1)S(=O)(=O)c1cc(C(=O)O)ccc1C	DNMT1 inh 85, LMPTP block 60, Scp1 inh 56, STEP block 95 | Scp1 confirm 46 | Scp-1 MG ctr inactive | Scp1 DSF inactive | DNMT1 inh conf inactive | Beacon interf inactive | STEP conf inactive
CCCc1cc(=O)oc2cc(OCC(=O)Nc3ccc(S(N)(=O)=O)cc3)ccc12	SUMO1-SIM PPI 55, LMPTP block 84, Scp1 inh 100, STEP block 69 | Scp1 confirm 85 | Scp-1 MG ctr inactive | Scp1 DSF inactive | STEP conf 65
CCOC(=O)c1sc(NC(=O)Nc2ccccc2F)nc1C	none
Cc1ccc(-c2c(NCCc3ccccc3)c(=O)c2=O)cc1	Scp1 inh 89, STEP block 57 | Scp1 confirm 59 | Scp-1 MG ctr inactive | Scp1 DSF inactive | STEP conf inactive
O=C(N/N=C/c1ccc(Br)cc1)c1ccc(Br)o1	Scp1 inh 100, STEP block 47 | Scp1 confirm 82 | Scp-1 MG ctr inactive | Scp1 DSF inactive | STEP conf 71
COc1cccc(OC)c1C(=O)Nc1cccc2c1CCCC2	none
O=C(NNc1ncnc2ccccc12)c1cccc(Cl)c1	Scp1 inh 100, STEP block 38 | Scp1 confirm 91 | Scp-1 MG ctr inactive | Scp1 DSF inactive | STEP conf inactive
COc1cc(/C=N/NC(=O)c2ccccc2O)ccc1OCC(=O)Nc1ccccc1	Scp1 inh 63, STEP block 62 | Scp1 confirm 70 | Scp-1 MG ctr inactive | Scp1 DSF inactive | STEP conf 83
O=C(CSc1nnc2c(n1)[nH]c1ccc(F)cc12)NCc1ccc(F)cc1	Scp1 inh 65, STEP block 60 | Scp1 confirm inactive | Scp-1 MG ctr inactive | STEP conf inactive
Cc1cc(NC(=O)Cc2ccccc2)ccc1NC(=O)c1cccs1	none
O=C(N/N=C/c1cccnc1)c1ccc(NC(=O)c2cccc(Cl)c2)cc1	SUMO1-SIM PPI 61, Scp1 inh 70, STEP block 94 | Scp1 confirm 72 | Scp-1 MG ctr inactive | Scp1 DSF 8.4 | STEP conf 61

Screens (PubChem)
